Results reported in ChEMBL document CHEMBL1121804, “Cognition-activating properties of 3-(Aryloxy)pyridines” (J Med Chem, 1981).

Tests used:
[1] = test system: Mus musculus; test: Retention for passive avoidance learning in mice at dose 20 mg/kg; format: functional, organism-based; set-up: dose 20 mg/kg
Summary of the method: (§1)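 Naive male CF-1 mice (19–21 g at shipment), 20 per dose, each used once. Dosed i.p. as an aqueous solution or methocel suspension 1 h before footshock training, with a saline group run in parallel. At the test, mice were placed on an outside shelf; entering the box within 60 s counted as no retention. Values are percent retention. A day was discarded unless controls scored 65–75%.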

[2] = test system: Mus musculus; test: Retention for passive avoidance learning in mice at dose 5.0 mg/kg; format: functional, organism-based; set-up: dose 5 mg/kg; summary of the method: as §1
[3] = test system: Mus musculus; test: (§2) Compound was tested for cognitive activity by measuring retention for passive avoidance learning in mice at dose 0.63 mg/kg; format: functional, organism-based; set-up: dose 0.63 mg/kg; summary of the method: as §1
[4] = test system: Mus musculus; test: Retention for passive avoidance learning in mice at dose 1.25 mg/kg; format: functional, organism-based; set-up: dose 1.25 mg/kg; summary of the method: as §1
[5] = test system: Mus musculus; test: Retention for passive avoidance learning in mice at dose 2.5 mg/kg; format: functional, organism-based; set-up: dose 2.5 mg/kg; summary of the method: as §1
[6] = test system: Mus musculus; test: Retention for passive avoidance learning in mice at dose 80 mg/kg; format: functional, organism-based; set-up: dose 80 mg/kg; summary of the method: as §1
[7] = test system: Mus musculus; test: Compound was tested for cognitive activity by measuring retention for passive avoidance learning in mice at dose 10 mg/kg; format: functional, organism-based; set-up: dose 10 mg/kg
Summary of the method: (§3)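 Male CF-1 mice (19–21 g at shipment), 20 per dose group, each used once. Given ip an aqueous solution or methocel suspension 1 h before footshock training, with a saline group run alongside. Retention test: mouse placed on an outer shelf of the box; entering within 60 s scored as not retained. Value is percent retention. Days with control retention outside 65–75% were discarded.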

[8] = test system: Mus musculus; test: Retention for passive avoidance learning in mice at dose 5 mg/kg; format: functional, organism-based; set-up: dose 5 mg/kg; summary of the method: as §1
[9] = species on record: Mus musculus
[10] = test system: Mus musculus; test: Compound was tested for lethality in mice at a dose 80 mg/kg intraperitoneally; L denotes lethal at this dose; format: functional, organism-based; set-up: dose 80 mg/kg
Summary of the method: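 Male CF-1 mice, 20 per group, were given the agent i.p. as an aqueous solution or methocel suspension 1 h before passive-avoidance training. The table entry L marks a dose that killed the animals.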

[11] = test system: Mus musculus; test: Compound was tested for cognitive activity by measuring retention for passive avoidance learning in mice at dose 40 mg/kg; format: functional, organism-based; set-up: dose 40 mg/kg; summary of the method: as §1
[12] = test system: Mus musculus; test: as §2; format: functional, organism-based; set-up: dose 0.63 mg/kg; summary of the method: as §3; remark: listed apart in the source
[13] = test system: Mus musculus; test: Compound was tested for cognitive activity by measuring retention for passive avoidance learning in mice at dose 1.25 mg/kg; format: functional, organism-based; set-up: dose 1.25 mg/kg; summary of the method: as §3
[14] = test system: Mus musculus; test: Compound was tested for cognitive activity by measuring retention for passive avoidance learning in mice at dose 0.32 mg/kg; format: functional, organism-based; set-up: dose 0.32 mg/kg; summary of the method: as §3
[15] = species on record: Mus musculus; remark: listed apart in the source
[16] = test system: Mus musculus; test: Compound was tested for cognitive activity by measuring retention for passive avoidance learning in mice at dose 20 mg/kg; format: functional, organism-based; set-up: dose 20 mg/kg; summary of the method: as §1
[17] = test system: Mus musculus; test: Compound was tested for cognitive activity by measuring retention for passive avoidance learning in mice at dose 2.5 mg/kg; format: functional, organism-based; set-up: dose 2.5 mg/kg; summary of the method: as §3
[18] = test system: Mus musculus; test: Compound was tested for cognitive activity by measuring retention for passive avoidance learning in mice at dose 0.15 mg/kg; format: functional, organism-based; set-up: dose 0.15 mg/kg; summary of the method: as §3
[19] = test system: Mus musculus; test: Compound was tested for cognitive activity by measuring retention for passive avoidance learning in mice at dose 20 mg/kg i; format: functional, organism-based; set-up: dose 20 mg/kg; summary of the method: as §3
[20] = species on record: Mus musculus; remark: listed apart in the source

SMILES	Retention [1]	Retention [2]	Retention [4]	Retention [5]	Retention [6]	other results
FC(F)(F)c1cccc(Oc2cccnc2)c1	55%	30%				
Fc1ccc(Oc2cccnc2)cc1	80%	95%	60%	85%	50%	Retention [3]: 35%
[O-][n+]1cccc(Oc2ccccc2)c1	20%	40%			0%	
N[C@@H]1C[C@H]1c1ccccc1.N[C@H]1C[C@@H]1c1ccccc1	55%					Retention [7]: 80%; Retention [8]: 75%; Retention [9]: Lethal at this dose
O=[N+]([O-])c1ccccc1Oc1cccnc1	90%	60%			50%	
C1CCc2nnnn2CC1	80%					Retention [7]: 65%; Retention [10]: Lethal at this dose; Retention [11]: 80%; Retention [8]: 80%
CN1C(=O)CN=C(c2ccccc2)c2cc(Cl)ccc21			53%	40%		Retention [8]: 41%
COc1cc2c(cc1OC)C1CC(=O)C(CC(C)C)CN1CC2 (stereo not drawn)			59%	63%		Retention [8]: 33%
Cn1c(=O)c2c(ncn2C)n(C)c1=O			87%	37%	0%	Retention [7]: 3%; Retention [12]: 70%; Retention [11]: 3%; Retention [8]: 37%
CN(C)CCCN1c2ccccc2Sc2ccc(Cl)cc21			70%	70%		Retention [8]: 20%
CN1CCC[C@H]1c1cccnc1				27%		Retention [13]: 53%; Retention [14]: 70%; Retention [12]: 75%; Retention [15]: Lethal
c1cncc(Oc2cccnc2)c1	100%	85%			55%	
COc1ccc(Oc2cccnc2)cc1	75%	78%			35%	
c1ccc(Sc2cccnc2)cc1	85%	80%			85%	
Brc1ccc(Oc2cccnc2)cc1	70%	90%	75%	70%	85%	Retention [3]: 75%
Clc1ccccc1Oc1cccnc1	80%	95%	45%	40%	40%	Retention [3]: 60%
Brc1ccccc1Oc1cccnc1		65%				Retention [16]: 50%
CCCC(C)C1(CC)C(=O)NC(=O)NC1=O (stereo not drawn)			40%	7%		Retention [12]: 23%
Nc1ccccc1Oc1cccnc1	65%	80%		70%	55%	
C[C@H](N)Cc1ccccc1						Retention [13]: 60%; Retention [17]: 65%; Retention [18]: 45%; Retention [14]: 80%; Retention [12]: 100%
O=C1C[C@@H]2OCC=C3CN4CC[C@]56c7ccccc7N1[C@H]5[C@H]2[C@H]3C[C@H]46						Retention [14]: 70%; Retention [12]: 75%
O=C1NC(=O)C(c2ccccc2)(c2ccccc2)N1			85%	75%	15%	Retention [7]: 43%; Retention [19]: 55%; Retention [11]: 50%; Retention [8]: 90%
CN1[C@@H]2C[C@@H](OC(=O)[C@H](CO)c3ccccc3)C[C@H]1[C@@H]1O[C@@H]12						Retention [13]: 35%; Retention [18]: 65%; Retention [14]: 65%; Retention [12]: 30%
Cc1cncc(Oc2ccccc2)c1	80%	70%			45%	

SMILES	Retention [1]	Retention [2]	Retention [4]	Retention [5]	Retention [6]	other results
Cc1ccncc1Oc1ccccc1	85%	75%			15%	
[O-][n+]1cccc(Oc2cccnc2)c1	85%	85%	45%	65%	85%	Retention [3]: 60%
Clc1ccc(Oc2cccnc2)cc1	30%	80%	65%	70%	65%	Retention [3]: 55%
c1ccc(Oc2ccccn2)cc1	50%	65%			30%	
NC1=NC(=O)C(c2ccccc2)O1 (stereo not drawn)	83%				77%	Retention [7]: 70%; Retention [11]: 83%; Retention [8]: 30%
c1ccc(Oc2ccncc2)cc1	65%	70%			0%	
CCOc1ccccc1Oc1cccnc1	70%	70%			65%	
c1ccc(Oc2cccnc2)cc1	70%	100%	90%	90%	35%	Retention [3]: 65%
C=C(C)[C@@H]1[C@H]2OC(=O)[C@@H]1[C@]1(O)C[C@H]3OC34C(=O)O[C@H]2[C@@]41C.CC(C)(O)[C@@H]1[C@H]2OC(=O)[C@@H]1[C@]1(O)C[C@H]3OC34C(=O)O[C@H]2[C@@]41C (stereo partly drawn)				80%		Retention [13]: 90%; Retention [14]: 65%; Retention [12]: 80%; Retention [8]: 70%
Clc1cccc(Oc2cccnc2)c1	60%	60%			0%	
O=c1[nH]c2ccccc2n1C1CCN(CCCC(c2ccc(F)cc2)c2ccc(F)cc2)CC1						Retention [18]: 43%; Retention [14]: 40%; Retention [12]: 27%
CCC1(C)CC(=O)NC1=O (stereo not drawn)					95%	Retention [7]: 63%; Retention [19]: 90%; Retention [11]: 70%
CNC(=O)Oc1ccc2c(c1)[C@]1(C)CCN(C)[C@@H]1N2C						Retention [18]: 45%; Retention [14]: 35%; Retention [20]: Lethal
COC(=O)C(c1ccccc1)C1CCCCN1 (stereo not drawn)	87%		50%	50%		Retention [7]: 65%; Retention [8]: 90%
[Cl-].[Li+]			84%	70%	38%	Retention [7]: 31%; Retention [12]: 60%; Retention [11]: 23%; Retention [8]: 0%
Cc1ncccc1Oc1ccccc1[N+](=O)[O-]	70%	85%	70%	70%	35%	
[O-][n+]1cccc(Oc2ccc[n+]([O-])c2)c1	90%	90%	75%	60%	60%	Retention [3]: 65%
Fc1ccccc1Oc1cccnc1	85%	90%	65%	80%	50%	Retention [3]: 60%
COc1cccc(Oc2cccnc2)c1	55%	55%			20%	
Cc1ncccc1Oc1ccccc1N	45%	65%			40%	
CC(N)Cc1ccccc1 (stereo not drawn)			70%	75%		
CN(C)CCCN1c2ccccc2CCc2ccccc21	77%					Retention [7]: 80%; Retention [11]: 72%; Retention [8]: 65%
Fc1cccc(Oc2cccnc2)c1	55%	90%	75%	75%	55%	Retention [3]: 65%
COC(=O)c1cccc(Oc2cccnc2)c1	60%	70%			55%	
